Data set [1] concerns the target T1, 5-hydroxytryptamine receptor 1A (Rattus norvegicus, UniProt P19327).
T1 sequence (P19327 whole entry): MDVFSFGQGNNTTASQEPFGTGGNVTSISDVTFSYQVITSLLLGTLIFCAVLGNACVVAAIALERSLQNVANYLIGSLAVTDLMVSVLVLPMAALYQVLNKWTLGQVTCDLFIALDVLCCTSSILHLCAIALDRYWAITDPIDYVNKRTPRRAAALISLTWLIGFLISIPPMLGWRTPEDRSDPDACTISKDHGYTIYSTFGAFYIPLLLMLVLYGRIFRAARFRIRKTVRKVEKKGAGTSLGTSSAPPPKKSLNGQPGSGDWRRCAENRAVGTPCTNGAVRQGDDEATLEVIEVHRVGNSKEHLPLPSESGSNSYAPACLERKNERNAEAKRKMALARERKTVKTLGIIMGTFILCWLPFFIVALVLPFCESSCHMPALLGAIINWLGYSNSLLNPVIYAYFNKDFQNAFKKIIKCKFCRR
Nature of the data set: Displacement of [3H]8-OH-DPAT from 5-HT1A receptor in rat frontal cortex membrane after 45 mins by scintillation counting. It counts as cell membranes. In short, it runs like this: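 Membranes from adult rat frontal cortex, prepared in 50 mM Tris-HCl pH 7.7 with washes and a 37 °C preincubation. Incubation buffer: 6.66 mM CaCl2, 16.66 μM pargyline, 0.166% ascorbic acid. Ligand 1.5 nM [3H]8-OH-DPAT; 10 μM 5-HT defines nonspecific binding. 45 min at 25 °C, GF/B filtration, scintillation counting. Triplicates; Ki from two nine-point curves, single-site fit.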
For orientation: Loss of bound radioactivity is the signal in a displacement assay; it reports binding, not function.

For data set [2], the target named is T2, Adrenergic receptor alpha-1 (Rattus norvegicus, UniProt P15823+P23944+P43140).
T2 sequence (P15823 whole entry): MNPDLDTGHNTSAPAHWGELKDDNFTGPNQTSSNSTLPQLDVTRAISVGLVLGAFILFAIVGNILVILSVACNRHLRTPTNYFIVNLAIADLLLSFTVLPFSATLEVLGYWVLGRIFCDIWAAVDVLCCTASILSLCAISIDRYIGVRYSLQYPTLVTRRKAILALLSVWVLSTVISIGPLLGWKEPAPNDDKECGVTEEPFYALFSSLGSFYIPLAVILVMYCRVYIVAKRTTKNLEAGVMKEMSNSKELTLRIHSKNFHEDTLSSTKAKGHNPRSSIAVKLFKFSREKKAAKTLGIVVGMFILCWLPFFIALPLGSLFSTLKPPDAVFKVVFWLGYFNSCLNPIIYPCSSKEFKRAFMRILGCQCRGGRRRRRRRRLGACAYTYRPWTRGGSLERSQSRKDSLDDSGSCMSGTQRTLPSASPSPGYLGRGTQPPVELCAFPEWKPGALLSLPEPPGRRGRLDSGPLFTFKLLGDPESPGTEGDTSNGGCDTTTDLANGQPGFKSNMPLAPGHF
T2 sequence (P23944 whole entry): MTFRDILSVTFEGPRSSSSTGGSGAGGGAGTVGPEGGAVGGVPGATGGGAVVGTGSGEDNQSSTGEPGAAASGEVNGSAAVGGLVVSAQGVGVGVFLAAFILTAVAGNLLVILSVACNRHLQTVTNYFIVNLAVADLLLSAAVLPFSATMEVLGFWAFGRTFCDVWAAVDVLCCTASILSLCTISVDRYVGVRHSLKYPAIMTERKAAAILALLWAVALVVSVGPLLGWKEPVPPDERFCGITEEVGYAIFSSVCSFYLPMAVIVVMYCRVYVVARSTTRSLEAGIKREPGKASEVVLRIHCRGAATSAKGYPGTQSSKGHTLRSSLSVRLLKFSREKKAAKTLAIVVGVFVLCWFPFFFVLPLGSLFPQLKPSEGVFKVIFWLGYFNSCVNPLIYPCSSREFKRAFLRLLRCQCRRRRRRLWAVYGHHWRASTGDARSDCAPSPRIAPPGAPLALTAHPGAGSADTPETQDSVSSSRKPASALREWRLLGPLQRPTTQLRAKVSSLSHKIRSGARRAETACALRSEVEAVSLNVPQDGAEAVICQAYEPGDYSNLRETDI
T2 sequence (P43140 whole entry): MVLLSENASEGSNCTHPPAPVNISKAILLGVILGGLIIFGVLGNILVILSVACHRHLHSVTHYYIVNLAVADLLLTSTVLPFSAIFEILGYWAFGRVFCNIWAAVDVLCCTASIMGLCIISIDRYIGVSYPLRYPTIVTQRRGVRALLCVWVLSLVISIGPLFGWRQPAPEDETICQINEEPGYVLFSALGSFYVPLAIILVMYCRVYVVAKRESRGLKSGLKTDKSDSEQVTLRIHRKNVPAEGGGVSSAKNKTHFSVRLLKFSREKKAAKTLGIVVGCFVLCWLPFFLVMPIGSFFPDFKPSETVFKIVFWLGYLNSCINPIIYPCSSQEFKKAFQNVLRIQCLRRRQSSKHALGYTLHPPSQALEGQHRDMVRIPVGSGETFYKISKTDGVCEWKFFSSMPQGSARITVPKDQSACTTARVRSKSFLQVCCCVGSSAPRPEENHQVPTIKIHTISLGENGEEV
The data set can be described thus: Displacement of [3H]prazosin from alpha1-adrenergic receptor in rat frontal cortex membrane after 45 mins by scintillation spectrometry. The class given is cell membranes. The gist of the method: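 Rat frontal cortex tissue frozen on dry ice, homogenised in 50 mM Tris-HCl pH 7.7 and washed by centrifugation. [3H]prazosin at 0.6 nM; 10 μM prazosin defines nonspecific binding. 45 min at 25 °C, GF/B filtration, scintillation counting. Triplicates; Ki from two nine-concentration curves fitted to a single-site model.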

For data set [3], the target named is 5-hydroxytryptamine receptor 7 (Homo sapiens, UniProt P34969). The data set can be described thus: Displacement of [3H]CT from human 5-HT7 receptor expressed in CHO cells by scintillation spectrometry. The class given is cell-based. The gist of the method: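 Cloned human 5-HT7 receptor from CHO cells, run under the supplier's recommended conditions with [3H]CT. Nonspecific binding with 25 μM clozapine. Ended by GF/C filtration, then scintillation counting. Ki taken from two nine-concentration displacement curves run in triplicate, single-site fit.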

The target of data set [4] is T3, 5-hydroxytryptamine receptor 1A (Rattus norvegicus) (UniProt P19327).
T3 sequence (whole entry): T1 sequence (P19327 whole entry)
Nature of the data set: Displacement of [3H]8-OH-DPAT from 5-HT1A receptor in rat frontal cortex membrane at 10^-7 M after 45 mins by scintillation counting. It counts as cell membranes.

The nature of data set [5]: Selectivity ratio of Ki for alpha1-adrenergic receptor in rat frontal cortex membrane to Ki for human 5-HT7 receptor. It counts as cell membranes.
Data set [6] is described as follows: Metabolic stability in rat liver microsomes after 60 mins by HPLC-MS/MS analysis. It counts as ADME, Microsome. Conditions: read-out: Stability. The gist of the method: (§1)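 Test compound at 100 nM final incubated with rat or human liver microsomes (0.33 mg/mL) at 37 °C for 0, 5, 15, 30 and 60 min. Buffer Tris-HCl pH 7.4 with Mg2+ and BSA. Reaction started with NADPH and stopped with ice-cold MeOH. Parent compound measured by HPLC-MS/MS, positive-ion MRM.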
(Liver microsomes are a subcellular fraction often used to study metabolism.)

Data set [7] is described as follows: Metabolic stability in human liver microsomes after 60 mins by HPLC-MS/MS analysis. The following applies: read-out: Stability. It counts as ADME, Microsome. In short, it runs like this: as §1
Data set [8] is described as follows: Selectivity ratio of Ki for 5-HT1A receptor in rat frontal cortex membrane to Ki for human 5-HT7 receptor. The class given is cell membranes.

5-hydroxytryptamine receptor 7, sequence (P34969 whole entry): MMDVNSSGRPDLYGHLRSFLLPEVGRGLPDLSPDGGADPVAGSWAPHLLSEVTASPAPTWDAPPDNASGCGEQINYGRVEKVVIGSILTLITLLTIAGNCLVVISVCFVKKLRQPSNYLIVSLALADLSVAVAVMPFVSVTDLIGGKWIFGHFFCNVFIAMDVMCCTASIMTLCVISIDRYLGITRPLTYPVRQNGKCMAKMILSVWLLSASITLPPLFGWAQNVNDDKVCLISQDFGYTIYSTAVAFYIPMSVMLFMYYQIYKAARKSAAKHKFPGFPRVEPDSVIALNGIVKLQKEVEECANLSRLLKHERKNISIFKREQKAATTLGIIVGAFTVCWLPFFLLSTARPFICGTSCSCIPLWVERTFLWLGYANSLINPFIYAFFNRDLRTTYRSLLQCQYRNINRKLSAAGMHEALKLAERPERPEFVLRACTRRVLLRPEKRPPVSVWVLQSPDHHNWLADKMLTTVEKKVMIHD

Take `O=C1Nc2cc(F)ccc2C1CCCCN1CCN(c2cccc(Cl)c2)CC1` (centres undefined): the Ki is 118 nM in data set [1], 12.5 nM in data set [2] and 6.7 nM in data set [3].
Taken in the same sequence, the figures for `CCC1(CCCCN2CCN(c3ccccc3Cl)CC2)C(=O)Nc2ccccc21` (centres undefined) were 30 nM, 64 nM and 53 nM.
For the molecule `CCC1(CCCCN2CCN(c3ccc(Cl)cc3Cl)CC2)C(=O)Nc2ccccc21` (centres undefined), the Ki in data set [2] turned out to be 380 nM; in data set [3], 139 nM. Besides, the inhibition in data set [4] was found to be 11%. In data set [5], the Ratio Ki worked out at 3. Also, the remaining at 1 h in data set [6] amounted to 17%; in data set [7], 28%.
For the molecule `O=C1Nc2cc(F)ccc2C1CCCCN1CCN(c2ccccn2)CC1` (centres undefined), the inhibitory constant (Ki) stood at 99 nM in data set [1], 33 nM in data set [2] and 16.8 nM in data set [3].
Consider `CCC1(CCCCN2CCN(c3cccc(C(F)(F)F)c3)CC2)C(=O)Nc2ccccc21` (centres undefined), for which the Ki in data set [1] worked out at 36 nM; in data set [3], 5.1 nM.
`O=C1Nc2ccccc2C1CCCCN1CCN(c2ccccn2)CC1` (centres undefined): the Ki in data set [1] is 56 nM; in data set [2], 130 nM; in data set [3] it was 10.9 nM.
Regarding `CCC1(CCCCN2CCN(c3cccc(Cl)c3)CC2)C(=O)Nc2c1cc(Cl)c(F)c2Cl` (centres undefined), the results for the Ki in data set [1], in data set [2] and in data set [3] were 680 nM, 97 nM and 72 nM, respectively.
Take `O=C1Nc2cc(F)ccc2C1CCCCN1CC=C(c2cccc(Cl)c2)CC1` (centres undefined): the inhibition in data set [4] was determined as 72%. This molecule also registered an inhibitory constant (Ki) in data set [3] of 13 nM.
With `O=C1Nc2ccccc2C1CCCCN1CCN(c2ccc(F)cc2)CC1` (centres undefined), the inhibitory constant (Ki) in data set [2] was 14 nM; in data set [3] it was 5 nM. The same molecule displayed an inhibition in data set [4] of 10%.
`O=C1Nc2ccccc2C1CCCCN1CC=C(c2cccc(C(F)(F)F)c2)CC1` (centres undefined): the Ki in data set [1] was determined as 19 nM; in data set [2] it was 310 nM; in data set [3] it was 11.1 nM.
With `CCC1(CCCCN2CCC(c3ccc(F)cc3)CC2)C(=O)Nc2ccccc21` (centres undefined), the inhibitory constant (Ki) in data set [2] was determined as 29 nM; in data set [3] it was 6.9 nM. In data set [4], this molecule yielded an inhibition of 11%.
For `CCC1(CCCCN2CCN(c3ccc(Cl)cc3)CC2)C(=O)Nc2cc(F)c(Cl)cc21` (centres undefined), the figures for the Ratio Ki in data set [8] and in data set [5] were above 100 and 19, respectively. Also, the Ki in data set [2] turned out to be 191 nM; in data set [3], 10 nM. The molecule further gave an inhibition in data set [4] of 0%. Moreover, the remaining at 1 h was 18% in data set [6] and 10% in data set [7].
Take `O=C1Nc2c(Cl)cc(Cl)cc2C1CCCCN1CCN(c2ccc(Cl)cc2)CC1` (centres undefined): the Ki in data set [2] was found to be 757 nM; in data set [3] it was 107 nM.
The matching figures for `O=C1Nc2ccc(F)cc2C1CCCCN1CCN(c2ccccc2)CC1` (centres undefined): 20 nM and 47 nM.
Consider `O=C1Nc2ccc(F)cc2C1CCCCN1CCN(c2ccc(Cl)cc2)CC1` (centres undefined), for which the results for the Ratio Ki in data set [8] and in data set [5] were above 100 and 3, respectively. In addition, the Ki in data set [2] was determined as 116 nM; in data set [3], 40 nM. Moreover, the inhibition in data set [4] was determined as 0%. Further, the remaining at 1 h in data set [6] was 28%; in data set [7] it was 44%.
As for `CCC1(CCCCN2CCN(c3ccccc3OC)CC2)C(=O)Nc2ccccc21` (centres undefined), the values for the Ki in data set [1] and in data set [2] were 9.8 nM and 27 nM, respectively.
Regarding `CCC1(CCCCN2CCN(c3cccc(Cl)c3)CC2)C(=O)Nc2cc(F)c(Cl)cc21` (centres undefined), the Ratio Ki in data set [8] is above 100; in data set [5], 13. Besides, in data set [2], the inhibition constant Ki worked out at 117 nM. Besides, the inhibition in data set [4] came to 16%. In addition, the remaining at 1 h in data set [6] came out at 16%; in data set [7], 46%.
Regarding `O=C1Nc2ccccc2C1CCCCN1CCN(c2ccc(Cl)cc2)CC1` (centres undefined), the Ratio Ki in data set [8] was found to be 257; in data set [5], 6. For the same molecule, the inhibition constant (Ki) in data set [2] was found to be 42 nM; in data set [3], 7 nM. Further, the remaining at 1 h in data set [6] came out at 10%; in data set [7], 52%.
For `CCC1(CCCCN2CCN(c3ccccn3)CC2)C(=O)Nc2ccccc21` (centres undefined), the Ki was found to be 55 nM in data set [1], 150 nM in data set [2] and 4 nM in data set [3].
Consider `CCC1(CCCCN2CCN(c3cccc(F)c3)CC2)C(=O)Nc2ccccc21` (centres undefined), for which the inhibition constant (Ki) in data set [1] turned out to be 73 nM; in data set [3], 11 nM.
For `CCC1(CCCCN2CC=C(c3cccc(Cl)c3)CC2)C(=O)Nc2ccc(F)cc21` (centres undefined), the Ki was 123 nM in data set [1], 140 nM in data set [2] and 52 nM in data set [3].
Take `CCC1(CCCCN2CC=C(c3ccc(F)cc3)CC2)C(=O)Nc2ccccc21` (centres undefined): the Ki in data set [2] is on record as 46 nM. In data set [4], this molecule came in with an inhibition of 62%.
For `O=C1Nc2cc(F)ccc2C1CCCCN1CCN(c2ccc(Cl)cc2)CC1` (centres undefined), the Ki turned out to be 55 nM in data set [2] and 25 nM in data set [3]. Moreover, in data set [4], the inhibition amounted to 6%.
Consider `CCC1(CCCCN2CCN(c3cccc(Cl)c3)CC2)C(=O)Nc2ccc(F)cc21` (centres undefined), for which the inhibition constant (Ki) in data set [1] amounted to 111 nM; in data set [2], 46 nM.
Turning to `O=C1Nc2ccccc2C1CCCCN1CCN(c2ccccc2)CC1` (centres undefined), the Ki in data set [1] turned out to be 243 nM; in data set [2], 22 nM; in data set [3], 16 nM.

As usually defined, the Ki is the equilibrium dissociation constant of an inhibitor or competing ligand from its target. A higher Ki goes with weaker binding. One may read the inhibition as the change of the read-out against control, counted positive when it falls. Read a high inhibition as a response far below the control.

For the origin of these results see ChEMBL document CHEMBL1833955, “Optimization of (arylpiperazinylbutyl)oxindoles exhibiting selective 5-HT₇ receptor antagonist activity” (J Med Chem, 2011).
